The molecules below were run against RNA-directed RNA polymerase (Hepacivirus hominis, UniProt O39930) (assay: Concentration required for inhibiting hepatitis C virus NS5B RNA polymerase activity.).
Outline: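 HCV NS5B polymerase IC50; each value is the mean of at least duplicate experiments, run on two separate weighings of compound.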

RNA-directed RNA polymerase, sequence (O39930 whole entry): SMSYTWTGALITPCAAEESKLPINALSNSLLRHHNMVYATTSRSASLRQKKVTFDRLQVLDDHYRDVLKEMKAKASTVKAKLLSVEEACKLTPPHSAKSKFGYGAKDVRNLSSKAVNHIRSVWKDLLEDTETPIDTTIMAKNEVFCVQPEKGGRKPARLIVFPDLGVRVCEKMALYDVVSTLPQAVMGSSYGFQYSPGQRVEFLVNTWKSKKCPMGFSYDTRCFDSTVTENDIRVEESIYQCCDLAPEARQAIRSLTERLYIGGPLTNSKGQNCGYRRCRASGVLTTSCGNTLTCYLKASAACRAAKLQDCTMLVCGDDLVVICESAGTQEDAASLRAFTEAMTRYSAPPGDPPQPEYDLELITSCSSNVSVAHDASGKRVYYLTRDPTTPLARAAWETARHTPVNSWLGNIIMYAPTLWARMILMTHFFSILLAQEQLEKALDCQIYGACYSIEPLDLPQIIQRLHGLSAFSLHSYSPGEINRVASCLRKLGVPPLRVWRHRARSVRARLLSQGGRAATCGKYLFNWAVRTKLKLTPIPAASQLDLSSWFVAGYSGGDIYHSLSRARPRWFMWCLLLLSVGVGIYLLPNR

| Structure (SMILES) | IC50 [nM] |
| --- | --- |
| O=C(N[C@@H](Cc1c[nH]c2ccccc12)C(=O)O)c1ccc2c(c1)nc(-c1ccccn1)n2C1CCCCC1 | 1900 |
| COc1ccc([C@H](C)NC(=O)c2ccc3c(c2)nc(-c2ccccn2)n3C2CCCCC2)cc1OC | 12000 |
| Cc1ccc2[nH]cc(C[C@H](NC(=O)c3ccc4c(c3)nc(-c3ccoc3)n4C3CCCCC3)C(=O)O)c2c1 | 2200 |
| COc1ccc([C@H](NC(=O)c2ccc3c(c2)nc(-c2ccccn2)n3C2CCCCC2)C(=O)O)cc1OC | 2000 |
| O=C(N[C@@H](Cc1c[nH]c2ccc(F)cc12)C(=O)O)c1ccc2c(c1)nc(-c1ccoc1)n2C1CCCCC1 | 2900 |
| O=C(N[C@@H](Cc1ccccc1)C(=O)O)c1ccc2c(c1)nc(-c1ccccn1)n2C1CCCCC1 | 7000 |
| O=C(N[C@@H](Cc1ccccc1)C(=O)O)c1ccc2c(c1)nc(-c1ccoc1)n2C1CCCCC1 | 4000 |
| O=C(N[C@@H](Cc1c[nH]c2ccc([N+](=O)[O-])cc12)C(=O)O)c1ccc2c(c1)nc(-c1ccoc1)n2C1CCCCC1 | 2000 |
| COc1ccc(CNC(=O)c2ccc3c(c2)nc(-c2ccccn2)n3C2CCCCC2)cc1OC | 7000 |
| O=C(N[C@H](Cc1c[nH]c2ccc(O)cc12)C(=O)O)c1ccc2c(c1)nc(-c1ccoc1)n2C1CCCCC1 | 700 |
| Cc1[nH]c2ccc(O)cc2c1C[C@H](NC(=O)c1ccc2c(c1)nc(-c1ccoc1)n2C1CCCCC1)C(=O)O | 460 |
| O=C(N[C@@H](Cc1ccc(O)cc1)C(=O)O)c1ccc2c(c1)nc(-c1ccccn1)n2C1CCCCC1 | 1500 |
| COc1ccc2[nH]cc(C[C@H](NC(=O)c3ccc4c(c3)nc(-c3ccoc3)n4C3CCCCC3)C(=O)O)c2c1 | 400 |
| COc1ccc([C@@H](C)NC(=O)c2ccc3c(c2)nc(-c2ccccn2)n3C2CCCCC2)cc1OC | 3000 |
| O=C(NCCc1c[nH]c2ccc(O)cc12)c1ccc2c(c1)nc(-c1ccoc1)n2C1CCCCC1 | 1500 |

More lines, in order of falling IC50, values ahead:

| IC50 [nM] | Structure (SMILES) |
| --- | --- |
| 400 | O=C(N[C@@H](Cc1ccc(O)cc1)C(=O)O)c1ccc2c(c1)nc(-c1ccoc1)n2C1CCCCC1 |
| 400 | COc1ccc([C@H](NC(=O)c2ccc3c(c2)nc(-c2ccoc2)n3C2CCCCC2)C(=O)O)cc1OC |
| 400 | O=C(N[C@@H](Cc1c[nH]c2ccccc12)C(=O)O)c1ccc2c(c1)nc(-c1ccoc1)n2C1CCCCC1 |
| 160 | Cn1cc(C[C@@H](NC(=O)c2ccc3c(c2)nc(-c2ccoc2)n3C2CCCCC2)C(=O)O)c2cc(O)ccc21 |
| 150 | O=C(N[C@@H](Cc1c[nH]c2ccc(NS(=O)(=O)C(F)(F)F)cc12)C(=O)O)c1ccc2c(c1)nc(-c1ccoc1)n2C1CCCCC1 |
| 140 | O=C(N[C@@H](Cc1c[nH]c2ccc(O)cc12)C(=O)O)c1ccc2c(c1)nc(-c1ccccn1)n2C1CCCCC1 |
| 120 | CS(=O)(=O)Nc1ccc2[nH]cc(C[C@H](NC(=O)c3ccc4c(c3)nc(-c3ccoc3)n4C3CCCCC3)C(=O)O)c2c1 |
| 100 | CC(C)(Oc1ccc2[nH]cc(C[C@H](NC(=O)c3ccc4c(c3)nc(-c3ccoc3)n4C3CCCCC3)C(=O)O)c2c1)C(=O)O |
| 90 | Nc1ccc2[nH]cc(C[C@H](NC(=O)c3ccc4c(c3)nc(-c3ccoc3)n4C3CCCCC3)C(=O)O)c2c1 |
| 60 | CC(=O)Nc1ccc2[nH]cc(C[C@H](NC(=O)c3ccc4c(c3)nc(-c3ccoc3)n4C3CCCCC3)C(=O)O)c2c1 |
| 50 | O=C(N[C@@H](Cc1c[nH]c2ccc(O)cc12)C(=O)O)c1ccc2c(c1)nc(-c1ccoc1)n2C1CCCCC1 |
| 37 | NC(=O)c1ccc2[nH]cc(C[C@H](NC(=O)c3ccc4c(c3)nc(-c3ccoc3)n4C3CCCCC3)C(=O)O)c2c1 |
| 20 | O=C(O)c1ccc2[nH]cc(C[C@H](NC(=O)c3ccc4c(c3)nc(-c3ccoc3)n4C3CCCCC3)C(=O)O)c2c1 |
| 19 | O=C(O)COc1ccc2[nH]cc(C[C@H](NC(=O)c3ccc4c(c3)nc(-c3ccoc3)n4C3CCCCC3)C(=O)O)c2c1 |
| 15 | O=C(N[C@@H](Cc1c[nH]c2ccc(C3N=NN=N3)cc12)C(=O)O)c1ccc2c(c1)nc(-c1ccoc1)n2C1CCCCC1 |
| 8 | O=C(O)C(=O)Nc1ccc2[nH]cc(C[C@H](NC(=O)c3ccc4c(c3)nc(-c3ccoc3)n4C3CCCCC3)C(=O)O)c2c1 |
